Laboratory results as given in the RNAGym collection of RNA variant scans (doi:10.1126/science.aae0568).
Fewer inactive variants are shown than the library holds.

B1: tRNA (parent)
chain: GUUCCGUUGGCGUAAUGGUAACGCGUCUCCCUCCUAAGGAGAAGACUGCGGGUUCGAGUCCCGUACGGAACG

Variants of: B1
Assay: yeast fitness relative to wild type (ratio to wild type); higher = fitter; tRNA-Arg(CCU), competitive growth, 37 C, YPD
Summary of the method: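 For this measurement, the tRNA-Arg(CCU) gene was varied by chemical synthesis at a 3% per-site mutation rate across 69 sites, and each variant was placed at the native genomic locus in Saccharomyces cerevisiae. The pooled strains went through a 24-hour competition in YPD at 37°C in six parallel replicates, with amplicons from start and end populations read by 100-nucleotide paired-end sequencing. Darwinian fitness relative to wild type followed from the change in each genotype's frequency. Genotypes needed ≥ 100 starting reads, and estimates < 0.5 were set to 0.5.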

Variant	yeast fitness
GUUCCGUUGGCGUAUUGGUAACGUGUCUCCCUCCUAAGGAGACGACUGCGGGUUCGAGUCCCGUACGGAACG	0.573
GUUCCGUUGGCGUAUUGGUAACGUGUUUCCCUCCUAAGGAGAAGACUGUGGGUUCGAGUCCCGUACGGAACG	≤ 0.5
GUUCCGUUGGCGUAUUGGUAACGUGUUUCCCUCCUAAGGAGAAGACUGCGGGUUCGAGUCCCGUACAGAACG	≤ 0.5
GUUCCGUUGGCGUAUUGGUAACGUGUCUCCCUCCUAAGGAGAAGACUGCGGGUUCGAGUCCCGCACGGAACG	≤ 0.5
GUUCCGUUGGCGUAUUGGUAACGCGUAUCCCUCCUAAGGAGAAGACUGCGGGUUCGAGUCCCGUCCAGCACG	≤ 0.5
GUUCCGUUGGCGUAUUGGUAACGCGUGUCCCUCCUAAGGAGAAGACUGCGGGUUCGAGUCCCGUACGGAACG	0.531
GUUCCGUUGGCGUAUUGGUAACGCGUGUCCCUCCUAAGGAGAAGACUGAGGGUUCGAGUCCCGUACGGAACG	0.518
GUUCCGUUGGCGUAUUGGUAACGCGUGUCCCUCCUAAGGAGAAGACUGAGGUUUCGAGUCCCGUACGGAACG	≤ 0.5
GUUCCGUUGGCGUAUUGGUAACGCGUGUCCCUCCUAAGGAGAAGACUGCGGGUUCGAGUCCAGUAAGGAACG	≤ 0.5
GUUCCGUUGGCGUAUUGGUAACGCGUGCCCCUCCUAAGGAGAAGACUGCGGGUUCGAGUCCGGUACGGAACG	0.534
GUUCCGUUGGCGUAUUGGUAACGCGUGGCCCUCCUAAGGAGAAGACUGCGGGUUCGAGUCCCGUACCGAACG	≤ 0.5
GUUCCGUUGGCGUAUUGGUAACGCGUGUCCCUCCUAAGGAGAAGACUGCGGGUACGAGUCCCGUACGGAACG	≤ 0.5
GUUCCGUUGGCGUAUUGGUAACGCGUUUCCCUCCUGAGGAGAAGACUGCGGGUUCGAGUCUUGUACGGAACG	≤ 0.5
GUUCCGUUGGCGUAUUGGUAACGCGUUUCCCUCCUGAGGAGAAGACUGCGGGUUCCAGUCCCGUACGGAACG	≤ 0.5
GUUCCGUUGGCGUAUUGGUAACGCGUUUCCCUCCUAAGGAGAAGACUGCGGGUUCGAGUCCCGUUCGGAACG	0.725
GUUCCGUUGGCGUAUUGGUAACGCGUUUCCCUCUUAAGGACAAGACGGCGGGUUCGAGUCCCGUACGGAACG	0.555
GUUCCGUUGGCGUAUUGGUAACGCGUUUCCCUCCUAAGGAGAAGACUGCGGGUUCGAGUCCCGUAAGGAACG	≤ 0.5
GUUCCGUUGGCGUAUUGGUAACGCGUUUCCCUCCUAAGGAGAACACUGCGGGUUCGACUCCCCUACGGAACG	≤ 0.5
GUUCCGUUGGCGUAUUGGUAACGCGUUUCCCUCCUAAGGAGAAGACUCCGGGUUCGAGUCCCGUACGGAACG	0.587
GUUCCGUUGGCGUAUUGGUAACGCGUUUCCCUCCUAAGGAGAAGACUCCGGGUUCGAGUCCCGUACGGAUCG	0.549
GUUCCGUUGGCGUAUUGGUAACGCGUCUACCUCCUAAGGAGAAGACUGCGGGUUCGAGUCCCGUACGGAACG	0.568
GUUCCGUUGGCGUAUUGGUAACGCGUCUACCUCCUAAGGAGACGACUGCCGGUUCGAGUCCCGUACGGAACG	≤ 0.5
GUUCCGUUGGCGUAUUGGUAACGCGUCUACGUCCUAAGGAGAAGACUGCGGGUUCGAGUGCCGUACGGAACG	0.618
GUUCCGUUGGCGUAUUGGUAACGCGUCUACCUCUUAAGGAGAAGACUGCGGGUUAGAGUCCCGUACGGAACG	0.519
GUUCCGUUGGCGUAUUGGUAACGCGUCUACCUCCUAAGGAGAAGACUGGGGGUUCGAGUCCCGUACGGAACG	0.634

Variant	yeast fitness
GUUCCGUUGGCGUAUUGGUAACGCGUCUACCUCCUAAGGAGAAGACUCCGGGUUCGAGUCCCGUACGGAACG	≤ 0.5
GUUCCGUUGGCGUAUUGGUAACGCGUCUGCGUCCUAAGGAGAAGACUGCGGGUUCGAGUCCCGUACGGAACG	≤ 0.5
GUUCCGUUGGCGUAUUGGUAACGCGUCUGCCUCCUAAGGAGAAGACUACGGGUUCGAGUCCCGUACGGUACG	≤ 0.5
GUUCCGUUGGCGUAUUGGUAACGCGUCUCGCUCCUAAGGAGAAGACUGCGGGUUCGAGUCCCGUACGGAACG	≤ 0.5
GUUCCGUUGGCGUAUUGGUAACGCGUCUCCAUCCUAAGGAGAAGACUGGGGGUUCGAGUCCCGUACGGACCG	≤ 0.5
GUUCCGUUGGCGUAUUGGUAACGCGUCUCCAUCCUAAGGAGAAGACUGCGGGUUCGAGUGCCGUACGGAACG	≤ 0.5
GUUCCGUUGGCGUAUUGGUAACGCGUCUCCGUCCUAAGGAGAAGACUGCCGGUUCGACUCCCGUACGGAACG	0.588
GUUCCGUUGGCGUAUUGGUAACGCGUCUCCGUCCUAAGGAGAAGACUGCGGGUGCGAGUCCCGUACGGAACG	≤ 0.5
GUUCCGUUGGCGUAUUGGUAACGCGUCUCCUUCCUGAGGAGAAGACUGCGGGUUCGAGUCCCGUACGGAACG	0.568
GUUCCGUUGGCGUAUUGGUAACGCGUCUCCUUCCUAAGGAGAAGACUGCGGAUUCGUCUCCCGUACGGAACG	≤ 0.5
GUUCCGUUGGCGUAUUGGUAACGCGUCUCCUUCCUAAGGAGAAGACUGCGGGUUCGAGUCCCGUACAGAACG	0.565
GUUCCGUUGGCGUAUUGGUAACGCGUCUCCCUGCUAAGGAGAAGACUGCGGGUUCGAGUCCGGUAUGGAACG	≤ 0.5
GUUCCGUUGGCGUAUUGGUAACGCGUCUCCCUGCUAAGGAGAAGACUGCUGGUUCGAGUCCCGUACGGAACG	0.527
GUUCCGUUGGCGUAUUGGUAACGCGUCUCCCUUCUAAGGAGAAGACUGCGGGUUCGAGUCCCGUACGGAACG	0.724
GUUCCGUUGGCGUAUUGGUAACGCGUCUCCCUCAUAAGGAGAAGACUGCGGGUUCGAGUCCCGUACGGAACG	0.707
GUUCCGUUGGCGUAUUGGUAACGCGUCUCCCUCGUAAGGAGAAGACUGCGGGUUCGAGUCCCGUACGGAACG	≤ 0.5
GUUCCGUUGGCGUAUUGGUAACGCGUCUCCCUCGUAAGGAGAAGACUGCGGGUUCGAGUCCCGUACGGUACG	≤ 0.5
GUUCCGUUGGCGUAUUGGUAACGCGUCUCCCUCGUAAGGAGAAGACUGCGAGUUCGAGUCCCGUAUGGAACG	0.584
GUUCCGUUGGCGUAUUGGUAACGCGUCUCCCUCCUAAGGAGAAGAAUGCGGGUUCGAGCCCCGUACGGAACG	≤ 0.5
GUUCCGUUGGCGUAUUGGUAACGCGUCUCCCUCCUAAGGAGAAGAGUGCGGGUUAGAGUCCCGUACGGUACG	≤ 0.5
GUUCCGUUGGCGUAUUGGUAACGCGUCUCCCUCCUAAGGAGAAGAGUGCGGGUUCGAGUCACGUACGGAACG	0.51
GUUCCGUUGGCGUAUUGGUAACGCGUCUCCCUCCUAAGGAGAAGAGUGCGGGUUCGAGUCACGUACGGAUCG	≤ 0.5
GUUCCGUUGGCGUAUUGGUAACGCGUCUCCCUCCUAAGGAGAAGAUUGCGGGUUCGAGUCCCGUAUGGGACG	≤ 0.5
GUUCCGUUGGCGUAUUGGUAACGCGUCUCCCUCCUAAGGAGAAGACUGGGGGUUCGAGUCCCGUACGGAGCG	0.576
GUUCCGUUGGCGUAUUGGUAACGCGUCUCCCUCCUAAGGAGAAGACUGGGGGUUCGAGUCCCGUACGCAACG	≤ 0.5

Variant	yeast fitness
GUUCCGUUGGCGUAUUGGUAACGCGUCUCCCUCCUAAGGAGAAGACUGUGGGUUCGAGUCCCGUACGGAACG	0.731
GUUCCGUUGGCGUAUUGGUAACGCGUCUCCCUCCUAAGGAGAAGACUGCGGGUUUAAGUCCCGUAGGGAACG	0.59
GUUCCGUUGGCGUAUUGGUAACGCGUCUCCCUCCUAAGGAGAAGACUGCGGGUUCGAGUACCAUACGGAACG	≤ 0.5
GUUCCGUUGGCGUAUUGGUAACGCGUCUCCCUCCUAAGGAGAAGACUGCGGGUUCGAGUGCCGUAGGGAACG	≤ 0.5
GUUCCGUUGGCGUAUUGGUAACGCGUCUCCCUCCUAAGGAGAAGACUGCGGGUUCGAGUCCAGUACGGAACG	0.624
GUUCCGUUGGCGUAUUGGUAACGCGUCUCCCUCCUAAGGAGAAGACUGCGGGUUCGAGUCCCGUAAGGAACG	0.649
GUUCCGUUGGCGUAUUGGUAACGCGUCUCCCUCCUAAGGAGAAGACUGCGGGUUCGAGUCCCGUAUGGAACG	0.738
GUUCCGUUGGCGUAUUGGUAACGCGUCUCCCUCCUAAGGAGAAGACUGCGGGUUCGAGUCCCGUAUGGUACG	0.566
GUUCCGUUGGCGUAUUAGUAACGCGUCUGCCUCCUAAGGAGAAGACUGCGGGUUCGAGUCCCGUACGGAACG	≤ 0.5
GUUCCGUUGGCGUAUUAGUAACGCGUCUCCCUCGUAAGGAGAAGAAUGCGGGUUCGAGUCCCGUACGGAACG	0.569
GUUCCGUUGGCGUAUUAGUAACGCGUCUCCCUCCUAAGGAGAAGACUGCGGGCUCGAGUCCCGUAUGGUACG	≤ 0.5
GUUCCGUUGGCGUAUUCGUAACGCGUCUCCCUCCUAAGGAGAAGUCUGGGGGUUCGAGUCCCGUACGGAUCG	0.528
GUUCCGUUGGCGUAUUCGUAACGCGUUUCCCUCCUAAGGAGAAGACUGCGGGUUCGAGUGCCGUACGGAACG	≤ 0.5
GUUCCGUUGGCGUAUUGAUAACGCGUCUCCCUCCUAAGGAGUAGACUGCGGGUUCGAGUCCCGUACGGAACG	0.567
GUUCCGUUGGCGUAUUGAUAACGCGUAUCCCUCCUAAGGAGAAGACUGCGGGUUCGAGUCCCGUACGGAACG	1.03
GUUCCGUUGGCGUAUUGAUAACGCGUCUCCCUCCUAAGGAGAAGACUGCGGGUUCGAAUCCCGUACGGAACG	≤ 0.5
GUUCCGUUGGCGUAUUGCUAACGGGUCUCCCUCCUAAGGAGAAGAAUGCGGGUUCGAGUCCCGCACGGGACG	0.513
GUUCCGUUGGCGUAUUGCUAACCGGUCUCCCUCCUAAGGAGAAGACUGCGGGUUCGAGUCCCGUACGGAACG	≤ 0.5
GUUCCGUUGGCGUAUUGCUAACGCGUCUCCCUCCUAAGGAAAAGACUGCGGGUUCGAGUCCCGUACGGCGCG	≤ 0.5
GUUCCGUUGGCGUAUUGGUAACACGUCUCCCUCCUAAGGAGAAGGCUGCGGGUUCGAGUCCCGUACGGAACG	≤ 0.5
GUUCCGUUGGCGUAUUGGUAACAGGUCUUCCUCCUAAGGAGAAGACUGCGGGUUCGAGUCACGUACGGGACG	≤ 0.5
GUUCCGUUGGCGUAUUGGUAACACGUCUCCCUCAUAAGGAGAAGACUGGGGGUUCGGGUCCCGUACGGAACG	0.57
GUUCCGUUGGCGUAUUGGUAACACGUCUCCCUCCUAAGGAGAAGACUGGGGGUUCGAGUCCCGUACGGAACG	0.583
GUUCCGUUGGCGUAUUGGUAACCCGUCUCCCUACUAAGGAGAAGACUGCGGGUUCGAGUCCCGUACGGAACG	≤ 0.5
GUUCCGUUGGCGUAUUGGUAACCCGUCUCCCUACUAAGGAGAAGACUGCGGGUUCGAGUCCCAUACGGAACG	≤ 0.5
